# Measured values taken from ChEMBL document CHEMBL4699493, “Development of Bis-cyclic Imidazolidine-4-one Derivatives as Potent Antibacterial Agents” (J Med Chem, 2020).
# Legend:
# Staphylococcus aureus [1] = experiment: Antibacterial activity against methicillin-resistant Staphylococcus aureus ATCC 33591; type: functional
# Outline: (§1)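 Broth microdilution in TSB. Strains were grown 16 h, subcultured 6 h to log phase, then diluted to 10^6 CFU/mL by OD600. Compound came from a 5 mg/mL DMSO stock diluted in TSB and serially diluted, top final concentration 25 μg/mL. MIC was the lowest concentration giving complete growth inhibition. Done ≥3 times in duplicate.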
# [2] = system: Staphylococcus epidermidis; experiment: Antibacterial activity against methicillin-resistant Staphylococcus epidermidis RP62A; type: functional; outline: as §1
# Klebsiella pneumoniae = experiment: Antibacterial activity against Klebsiella pneumoniae ATCC 13383; type: functional
# Outline: (§2)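 Broth microdilution in TSB. Stocks at 5 mg/mL in DMSO diluted with TSB to 100 μg/mL, then serially diluted; highest test concentration 25 μg/mL. Bacteria grown 16 h, subcultured 6 h to log phase, adjusted to 10^6 CFU/mL by OD600. MIC = lowest concentration giving complete growth inhibition. At least three repeats, each in duplicate.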
# Escherichia coli = experiment: Antibacterial activity against Escherichia coli ATCC 25922; type: functional; outline: as §2
# [3] = Hemolytic activity against mouse RBC measured after 1 hr by microplate reader analysis; type: ADME, cell-based, Erythrocyte; conditions: mouse red blood cells (erythrocytes)
# Outline: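 Mouse red blood cells collected by centrifugation (500–700g, 10 min), washed three times in PBS, and diluted 20-fold in PBS. Mixed with 2-fold serial dilutions of compound (starting at 1 mg/mL in PBS) and incubated 1 h at 37 °C. After centrifugation, supernatant absorbance read at 540 nm. % hemolysis calculated relative to PBS (0%) and 2% Triton (100%). At least three repeats in duplicate.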
# [4] = Selectivity ratio of HC50 for hemolytic activity against mouse RBC to MIC for methicillin-resistant Staphylococcus aureus; type: toxicity; conditions: mouse red blood cells (erythrocytes)
# Outline: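 Mouse RBCs were washed three times in PBS and diluted in 20 volumes of PBS. They were mixed with compound 2-fold serially diluted from 1 mg/mL in PBS, incubated 1 h at 37 °C, then centrifuged; supernatant read at A540. % hemolysis was calculated against PBS (0%) and 2% Triton (100%). Done ≥3 times in duplicate. HC50 was divided by the MRSA MIC.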
# Staphylococcus aureus [5] = experiment: Antibacterial activity against methicillin-resistant Staphylococcus aureus ATCC 33591 assessed as ratio of MIC after and before 13 serial passages; type: functional
# Outline: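 Serial-passage resistance test. A first MIC was run by TSB broth microdilution. Bacteria from the well after the last clear well were resuspended to about 10^6 CFU/mL for the next MIC. This was repeated for 13 passages.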
smiles,measurement,setting,value
NCCCC(=O)N[C@@H](Cc1ccccc1)CN1CC(=O)N(c2ccc(N3CN(C[C@H](Cc4ccccc4)NC(=O)CCCN)CC3=O)cc2)C1,MIC,Staphylococcus aureus [1],> 25 µg/mL
same,MIC,[2],> 25 µg/mL
same,MIC,Klebsiella pneumoniae,> 25 µg/mL
same,MIC,Escherichia coli,> 25 µg/mL
same,HC50 at 1 h,[3],> 250 µg/mL
CCCCCC(=O)N[C@@H](CCCCN)CN1CC(=O)N(c2ccc(N3CN(C[C@H](CCCCN)NC(=O)CCCCC)CC3=O)cc2)C1,MIC,Staphylococcus aureus [1],> 25 µg/mL
same,MIC,[2],> 25 µg/mL
same,MIC,Klebsiella pneumoniae,> 25 µg/mL
same,MIC,Escherichia coli,> 25 µg/mL
same,HC50 at 1 h,[3],> 250 µg/mL
NCCCC[C@@H](CN1CC(=O)N(c2ccc(N3CN(C[C@H](CCCCN)NC(=O)CC45C[C@H]6C[C@@H](C4)C[C@@H](C5)C6)CC3=O)cc2)C1)NC(=O)CC12C[C@H]3C[C@@H](C1)C[C@@H](C2)C3,MIC,Staphylococcus aureus [1],> 25 µg/mL
same,MIC,[2],> 25 µg/mL
same,MIC,Klebsiella pneumoniae,> 25 µg/mL
same,MIC,Escherichia coli,> 25 µg/mL
same,HC50 at 1 h,[3],> 250 µg/mL
NCCCC[C@@H](CN1CC(=O)N(c2ccc(N3CN(C[C@H](CCCCN)NC(=O)Cc4ccc5ccccc5c4)CC3=O)cc2)C1)NC(=O)Cc1ccc2ccccc2c1,MIC,Staphylococcus aureus [1],> 25 µg/mL
same,MIC,[2],> 25 µg/mL
same,MIC,Klebsiella pneumoniae,> 25 µg/mL
same,MIC,Escherichia coli,> 25 µg/mL
same,HC50 at 1 h,[3],> 250 µg/mL
CCCCCCCCCCCCCC(=O)N[C@@H](CCCCN)CN1CC(=O)N(c2ccc(N3CN(C[C@H](CCCCN)NC(=O)CCCCCCCCCCCCC)CC3=O)cc2)C1,MIC,Staphylococcus aureus [1],> 25 µg/mL
same,MIC,[2],> 25 µg/mL
same,MIC,Klebsiella pneumoniae,> 25 µg/mL
same,MIC,Escherichia coli,> 25 µg/mL
same,HC50 at 1 h,[3],> 250 µg/mL
CCCCCCCCCC(=O)N[C@@H](CCCCNC(=N)N)CN1CC(=O)N(c2ccc(N3CN(C[C@H](CCCCNC(=N)N)NC(=O)CCCCCCCCC)CC3=O)cc2)C1,MIC,Staphylococcus aureus [1],1 µg/mL
same,MIC,[2],5 µg/mL
same,MIC,Klebsiella pneumoniae,5 µg/mL
same,selectivity ratio,[4],125
same,MIC,Escherichia coli,> 25 µg/mL
same,HC50 at 1 h,[3],125 µg/mL
CCCCCCCCCC(=O)N[C@@H](Cc1ccccc1)CN1CC(=O)N(c2ccc(N3CN(C[C@H](Cc4ccccc4)NC(=O)CCCCCCCCC)CC3=O)cc2)C1,MIC,Staphylococcus aureus [1],> 25 µg/mL
same,MIC,[2],> 25 µg/mL
same,MIC,Klebsiella pneumoniae,> 25 µg/mL
same,MIC,Escherichia coli,> 25 µg/mL
same,HC50 at 1 h,[3],> 250 µg/mL
CCn1cc(C(=O)O)c(=O)c2cc(F)c(N3CCNCC3)cc21 [NORFLOXACIN],Ratio,Staphylococcus aureus [5],> 22
CCCCCCCCCCCCCCCC(=O)N[C@@H](CCCCN)CN1CC(=O)N(c2ccc(N3CN(C[C@H](CCCCN)NC(=O)CCCCCCCCCCCCCCC)CC3=O)cc2)C1,MIC,Staphylococcus aureus [1],> 25 µg/mL
same,MIC,[2],> 25 µg/mL
same,MIC,Klebsiella pneumoniae,> 25 µg/mL
same,MIC,Escherichia coli,> 25 µg/mL
same,HC50 at 1 h,[3],> 250 µg/mL
O=C(O)c1cn(C2CC2)c2cc(N3CCNCC3)c(F)cc2c1=O [CIPROFLOXACIN],MIC,Staphylococcus aureus [1],0.15 µg/mL
same,MIC,[2],0.15 µg/mL
same,MIC,Klebsiella pneumoniae,0.3 µg/mL
same,MIC,Escherichia coli,0.07 µg/mL
CCCCCCCC(=O)N[C@@H](CCCCN)CN1CC(=O)N(c2ccc(N3CN(C[C@H](CCCCN)NC(=O)CCCCCCC)CC3=O)cc2)C1,MIC,Staphylococcus aureus [1],> 25 µg/mL
same,MIC,[2],> 25 µg/mL
same,MIC,Klebsiella pneumoniae,> 25 µg/mL
same,MIC,Escherichia coli,> 25 µg/mL
same,HC50 at 1 h,[3],> 250 µg/mL
CCCCCCCCCCCC(=O)N[C@@H](CCCCN)CN1CC(=O)N(c2ccc(N3CN(C[C@H](CCCCN)NC(=O)CCCCCCCCCCC)CC3=O)cc2)C1,MIC,Staphylococcus aureus [1],1 µg/mL
same,MIC,[2],2 µg/mL
same,MIC,Klebsiella pneumoniae,> 25 µg/mL
same,selectivity ratio,[4],> 250
same,MIC,Escherichia coli,> 25 µg/mL
same,HC50 at 1 h,[3],> 250 µg/mL
CCCCCCCCCC(=O)N[C@@H](CCCCN)CNCC(=O)Nc1ccc(NC(=O)CNC[C@H](CCCCN)NC(=O)CCCCCCCCC)cc1,MIC,Staphylococcus aureus [1],2 µg/mL
same,MIC,[2],2 µg/mL
same,MIC,Klebsiella pneumoniae,> 25 µg/mL
same,selectivity ratio,[4],> 125
same,MIC,Escherichia coli,> 25 µg/mL
same,HC50 at 1 h,[3],> 250 µg/mL
N=C(N)NCCCC[C@@H](CN1CC(=O)N(c2ccc(N3CN(C[C@H](CCCCNC(=N)N)NC(=O)CC45C[C@H]6C[C@@H](C4)C[C@@H](C5)C6)CC3=O)cc2)C1)NC(=O)CC12C[C@H]3C[C@@H](C1)C[C@@H](C2)C3,MIC,Staphylococcus aureus [1],1 µg/mL
same,MIC,[2],2 µg/mL
same,MIC,Klebsiella pneumoniae,> 25 µg/mL
same,selectivity ratio,[4],250
same,MIC,Escherichia coli,> 25 µg/mL
same,HC50 at 1 h,[3],250 µg/mL
